Source: PubChem BioAssay AID602302 (The Scripps Research Institute Molecular Screening Center, 2012)
The source made the active and inactive calls.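 Rule for the calls: active = inhibition of diacylglycerol lipase beta of at least 50% in a gel probe-labeling test; inactive = inhibition under 50%.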

Target: Diacylglycerol lipase-beta (Mus musculus) (UniProt Q91WC9)
Assay: mouse DAGLb inhibition, probe-labelling competition – biochemical, in-gel fluorescence, HEK293T membranes, overexpressed mouse DAGLb, set 1, late-stage follow-up (AID 602302)
Settings: HEK293T membrane overexpressing mouse DAGLb, gel ABPP fluorescence; at 0.1 µM; active compounds read high
Method in brief: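 Buffer or medium – Dulbecco's PBS (DPBS) · Test system – membrane proteome of transiently transfected HEK293T cells, overexpressed mouse DAGLb · Quantity – membrane protein at 0.3 mg/mL · Doses – single compound dose of 100 nM (0.1 µM) final · Timing – 30 min compound plus 30 min probe, 37 °C · Reagent – fluorescent probe HT-01 at 1 µM final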

Diacylglycerol lipase-beta (Mus musculus), sequence (Q91WC9 whole entry, looked up): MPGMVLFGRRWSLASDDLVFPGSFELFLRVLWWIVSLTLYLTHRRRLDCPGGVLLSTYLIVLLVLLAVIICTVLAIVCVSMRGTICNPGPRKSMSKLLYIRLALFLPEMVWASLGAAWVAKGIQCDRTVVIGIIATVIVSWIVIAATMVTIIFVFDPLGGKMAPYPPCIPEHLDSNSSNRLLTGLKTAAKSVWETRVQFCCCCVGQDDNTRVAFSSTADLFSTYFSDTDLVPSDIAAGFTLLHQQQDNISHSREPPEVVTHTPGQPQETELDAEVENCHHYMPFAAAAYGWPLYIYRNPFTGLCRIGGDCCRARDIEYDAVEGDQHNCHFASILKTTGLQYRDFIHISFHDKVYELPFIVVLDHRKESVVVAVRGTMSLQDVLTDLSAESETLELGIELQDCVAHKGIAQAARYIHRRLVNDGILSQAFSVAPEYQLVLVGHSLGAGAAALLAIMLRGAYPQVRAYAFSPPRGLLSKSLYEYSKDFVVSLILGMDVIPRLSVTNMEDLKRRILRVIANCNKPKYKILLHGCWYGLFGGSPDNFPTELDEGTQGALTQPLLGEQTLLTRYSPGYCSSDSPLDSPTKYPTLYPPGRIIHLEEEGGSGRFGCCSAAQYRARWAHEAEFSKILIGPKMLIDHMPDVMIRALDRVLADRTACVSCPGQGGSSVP

inhibition | Structure (SMILES)
52% | O=C(N1CCCCC1Cc1ccccc1)n1cc(-c2ccc(-c3ccoc3)cc2)nn1 (stereo not given)
44% (inactive) | O=C(N1CCCCC1Cc1ccccc1)n1cc(-c2ccc(-c3cccc(C(F)(F)F)c3)cc2)nn1 (stereo not given)
63% | Cc1ccccc1-c1ccc(-c2cn(C(=O)N3CCCCC3Cc3ccccc3)nn2)cc1 (stereo not given)
68% | O=C(N1CCCCC1Cc1ccccc1)n1cc(-c2ccc(Br)cc2)nn1 (stereo not given)
66% | O=C(N1CCCCC1Cc1ccccc1)n1cc(-c2ccc(-c3ccccc3Cl)cc2)nn1 (stereo not given)
11% (inactive) | O=C(N1CCCCC1Cc1ccccc1)n1cc(-c2ccc(-c3cccc(CO)c3)cc2)nn1 (stereo not given)
31% (inactive) | O=C(N1CCCCC1Cc1ccccc1)n1cc(-c2ccc(-c3ccc(C(F)(F)F)cc3)cc2)nn1 (stereo not given)
55% | COc1ccccc1-c1ccc(-c2cn(C(=O)N3CCCCC3Cc3ccccc3)nn2)cc1 (stereo not given)
18% (inactive) | O=C(N1CCCCC1Cc1ccccc1)n1cc(-c2ccc(-c3ccc4c(c3)OCO4)cc2)nn1 (stereo not given)

The next lines start with the compound.

Structure (SMILES) | inhibition
O=C(N1CCCCC1Cc1ccccc1)n1cc(-c2ccccc2-c2ccccc2)nn1 (stereo not given) | 18% (inactive)
O=C(N1CCCCC1Cc1ccccc1)n1cc(-c2cccc(-c3ccccc3)c2)nn1 (stereo not given) | 27% (inactive)
O=C(N1CCCCC1Cc1ccccc1)n1ncc(-c2ccc(OC(F)(F)F)cc2)n1 (stereo not given) | 0% (inactive)
O=C(N1CCCCC1Cc1ccccc1)n1ncc(C(O)(c2ccccc2)c2ccccc2)n1 (stereo not given) | 9% (inactive)
O=C(N1CCCCC1Cc1ccccc1)n1cc(-c2ccc(-c3ccccc3OC(F)(F)F)cc2)nn1 (stereo not given) | 59%
O=C(N1CCCCC1Cc1ccccc1)n1cc(-c2ccc(-c3ccccc3CO)cc2)nn1 (stereo not given) | 67%
O=C(N1CCCCC1Cc1ccccc1)n1cc(-c2ccc(OC(F)(F)F)cc2)nn1 (stereo not given) | 52%
CC(C)(C)OC(=O)NCCCCCN(CCc1ccccc1)C(=O)n1cc(-c2ccc(OC(F)(F)F)cc2)nn1 | 73%
O=C(c1ccc(-c2ccc(-c3cn(C(=O)N4CCCCC4Cc4ccccc4)nn3)cc2)cc1)N1CCCCC1 (stereo not given) | 10% (inactive)
O=C(N1CCCCC1Cc1ccccc1)n1cc(-c2ccc(-c3ccc(OC(F)(F)F)cc3)cc2)nn1 (stereo not given) | 38% (inactive)
O=C(c1ccc(-c2cn(C(=O)N3CCCCC3Cc3ccccc3)nn2)cc1)N1CCCCC1 (stereo not given) | 41% (inactive)
O=C(N1CCCCC1Cc1ccccc1)n1cc(-c2ccc(-c3ccccc3)cc2)nn1 (stereo not given) | 61%
O=C(N(CCc1ccccc1)Cc1ccco1)n1cc(-c2ccc(OC(F)(F)F)cc2)nn1 | 71%
O=C(N1CCCCC1Cc1ccccc1)n1cc(-c2ccc(-c3ccccc3C(F)(F)F)cc2)nn1 (stereo not given) | 59%
O=C(N1CCCCC1Cc1ccccc1)n1cc(-c2cc(F)cc(F)c2)nn1 (stereo not given) | 55%
CC(C)CN(CCc1ccccc1)C(=O)n1cc(-c2ccc(OC(F)(F)F)cc2)nn1 | 70%
